Measured values reported in ChEMBL document CHEMBL1157575, “Antitumor agents. 272. Structure-activity relationships and in vivo selective anti-breast cancer activity of novel neo-tanshinlactone analogues” (J Med Chem, 2010).
Values after ≈ are worked out from the molar mass of the structure shown.

Columns and labels:
Type in all cases: functional
[1] = tested on: SK-BR-3; test: Growth inhibition of human SK-BR-3 cells after 72 hrs by SRB assay; conditions: SK-BR-3, 72 h, read-out: ED50 (the source's name)
In short: (§1)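 SRB assay. Cells were grown in RPMI-1640 with 10% FBS at 37 °C and 5% CO2, then seeded in 96-well plates. Compound was added from DMSO stock, followed by 72 h incubation. Cells were fixed with 10% TCA, stained with 0.4% SRB, solubilized in 10 mM Tris base, and read at 515 nm. ED50 is the concentration giving 50% reduction of net protein increase versus control; mean of at least three independent determinations.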

[2] = tested on: A549; test: Cytotoxicity against human A549 cells after 72 hrs by SRB assay; conditions: A549, 72 h, read-out: ED50 (the source's name)
[3] = tested on: MDA-MB-231; test: Growth inhibition of human MDA-MB-231 cells after 72 hrs by SRB assay; conditions: MDA-MB-231, 72 h, read-out: ED50 (the source's name); in short: as §1
[4] = tested on: MCF7; test: Growth inhibition of human MCF7 cells after 72 hrs by SRB assay; conditions: MCF7, 72 h, read-out: ED50 (the source's name); in short: as §1
[5] = Cytotoxicity against human KBVIN cells after 72 hrs by SRB assay; conditions: read-out: ED50 (the source's name); in short: as §1
[6] = tested on: ZR-75-1; test: Growth inhibition of human ZR-75-1 cells after 72 hrs by SRB assay; conditions: ZR-75-1, 72 h, read-out: ED50 (the source's name); in short: as §1
[7] = tested on: DU-145; test: Cytotoxicity against human DU145 cells after 72 hrs by SRB assay; conditions: DU-145, 72 h, read-out: ED50 (the source's name)
[8] = tested on: KB; test: Cytotoxicity against human KB cells after 72 hrs by SRB assay; conditions: read-out: ED50 (the source's name); in short: as §1
[9] = tested on: ZR-75-1; test: Selectivity for ED50 for human ZR-75-1 to ED50 for human SK-BR-3
In short: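 SRB growth assay: ZR-75-1 and SK-BR-3 cells in RPMI-1640 with 10% FBS at 37 °C under 5% CO2, seeded in 96-well plates, compound added from DMSO stock, 72 h exposure, TCA fixation, SRB staining, absorbance at 515 nm. ED50 is 50% reduction of net protein increase, averaged from ≥3 independent runs; ratio of ZR-75-1 to SK-BR-3 ED50.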

Compound	EC50 [1] [µg/mL]	EC50 [2] [µg/mL]	EC50 [3] [µg/mL]	EC50 [4] [µg/mL]	EC50 [5] [µg/mL]	EC50 [6] [µg/mL]	EC50 [7] [µg/mL]	EC50 [8] [µg/mL]	Ratio ED50 [9]
CCc1coc2c1c(=O)oc1c3ccccc3ccc21	1.8 (≈ 6.81 µM)	8.2 (≈ 31 µM)	> 10	2.5 (≈ 9.46 µM)	6.6 (≈ 25 µM)	2.3 (≈ 8.7 µM)	8.7 (≈ 32.9 µM)	7.5 (≈ 28.4 µM)	–
CCCc1cccc2c1ccc1c3occ(C)c3c(=O)oc21	0.1 (≈ 0.342 µM)	–	> 10	1.2 (≈ 4.1 µM)	11 (≈ 37.6 µM)	0.3 (≈ 1.03 µM)	15 (≈ 51.3 µM)	12 (≈ 41 µM)	3
CC1COc2c1c(=O)oc1c2ccc2ccccc21 (centres undefined)	14 (≈ 55.5 µM)	–	–	–	–	–	–	–	–
Cc1oc2c(c1C)c(=O)oc1c3ccccc3ccc21	6.9 (≈ 26.1 µM)	–	–	> 20	–	–	–	–	–
CCc1cccc2c1ccc1c3oc(C)cc3c(=O)oc21	2.1 (≈ 7.55 µM)	12 (≈ 43.1 µM)	9.6 (≈ 34.5 µM)	> 20	13 (≈ 46.7 µM)	2.2 (≈ 7.9 µM)	–	14 (≈ 50.3 µM)	–
Cc1cccc2c1ccc1c3occ(C)c3c(=O)oc21	0.2 (≈ 0.757 µM)	–	10 (≈ 37.8 µM)	0.6 (≈ 2.27 µM)	–	0.3 (≈ 1.14 µM)	–	–	–
Cc1coc2c1c(=O)oc1c3cccc(F)c3ccc21	1.1 (≈ 4.1 µM)	14 (≈ 52.2 µM)	> 10	4.5 (≈ 16.8 µM)	15 (≈ 55.9 µM)	0.8 (≈ 2.98 µM)	18 (≈ 67.1 µM)	13 (≈ 48.5 µM)	–
CCc1coc2c1c(=O)oc1c3cccc(C)c3ccc21	11 (≈ 39.5 µM)	–	–	7.5 (≈ 26.9 µM)	–	–	–	–	–
CCc1cccc2c1ccc1c3c(c(=O)oc12)C(C)CO3 (centres undefined)	5.1 (≈ 18.2 µM)	–	–	–	–	–	–	–	–
COc1cccc2c1ccc1c3occ(C)c3c(=O)oc21	0.2 (≈ 0.714 µM)	–	6.4 (≈ 22.8 µM)	2.3 (≈ 8.21 µM)	12 (≈ 42.8 µM)	0.1 (≈ 0.357 µM)	14 (≈ 50 µM)	13 (≈ 46.4 µM)	–
Cc1cc2c(=O)oc3c4ccccc4ccc3c2o1	12 (≈ 48 µM)	–	–	> 20	–	–	–	–	–
Cc1coc2c1c(=O)[nH]c1c3ccccc3ccc12	4.4 (≈ 17.7 µM)	–	–	–	–	–	–	–	–
CCc1cccc2c1ccc1c3occ(CC)c3c(=O)oc21	1.5 (≈ 5.13 µM)	18 (≈ 61.6 µM)	> 10	1.3 (≈ 4.45 µM)	15 (≈ 51.3 µM)	0.6 (≈ 2.05 µM)	16 (≈ 54.7 µM)	12 (≈ 41 µM)	–
CCc1cccc2c1ccc1c3occ(C)c3/c(=N/O)oc21	19 (≈ 64.8 µM)	–	–	> 20	–	–	–	–	–
Cc1ccc2c(=O)oc3c4ccccc4ccc3c2c1	> 20	–	–	–	–	–	–	–	–
CCc1cccc2c1ccc1c3occ(-c4ccc(OC)cc4)c3c(=O)oc21	> 20	–	–	> 20	–	–	–	–	–
